Experimental data reported in ChEMBL document CHEMBL3232740, “Differences in conformational dynamics between Plasmodium falciparum and human Hsp90 orthologues enable the structure-based discovery of pathogen-selective inhibitors” (J Med Chem, 2014).
Active and inactive are the calls of the source. The calls are words filed in the database; no cut-off is given here.

Key:
[1] = biological target: T1, HSP90 (Plasmodium falciparum 3D7, UniProt Q8IL32); assay: Binding affinity to N-terminal FLAG-tagged Plasmodium falciparum recombinant HSP90 (1 to 223) expressed in Escherichia coli BL21(DE3) by microscale thermophoresis assay
T1 sequence (Q8IL32 whole entry): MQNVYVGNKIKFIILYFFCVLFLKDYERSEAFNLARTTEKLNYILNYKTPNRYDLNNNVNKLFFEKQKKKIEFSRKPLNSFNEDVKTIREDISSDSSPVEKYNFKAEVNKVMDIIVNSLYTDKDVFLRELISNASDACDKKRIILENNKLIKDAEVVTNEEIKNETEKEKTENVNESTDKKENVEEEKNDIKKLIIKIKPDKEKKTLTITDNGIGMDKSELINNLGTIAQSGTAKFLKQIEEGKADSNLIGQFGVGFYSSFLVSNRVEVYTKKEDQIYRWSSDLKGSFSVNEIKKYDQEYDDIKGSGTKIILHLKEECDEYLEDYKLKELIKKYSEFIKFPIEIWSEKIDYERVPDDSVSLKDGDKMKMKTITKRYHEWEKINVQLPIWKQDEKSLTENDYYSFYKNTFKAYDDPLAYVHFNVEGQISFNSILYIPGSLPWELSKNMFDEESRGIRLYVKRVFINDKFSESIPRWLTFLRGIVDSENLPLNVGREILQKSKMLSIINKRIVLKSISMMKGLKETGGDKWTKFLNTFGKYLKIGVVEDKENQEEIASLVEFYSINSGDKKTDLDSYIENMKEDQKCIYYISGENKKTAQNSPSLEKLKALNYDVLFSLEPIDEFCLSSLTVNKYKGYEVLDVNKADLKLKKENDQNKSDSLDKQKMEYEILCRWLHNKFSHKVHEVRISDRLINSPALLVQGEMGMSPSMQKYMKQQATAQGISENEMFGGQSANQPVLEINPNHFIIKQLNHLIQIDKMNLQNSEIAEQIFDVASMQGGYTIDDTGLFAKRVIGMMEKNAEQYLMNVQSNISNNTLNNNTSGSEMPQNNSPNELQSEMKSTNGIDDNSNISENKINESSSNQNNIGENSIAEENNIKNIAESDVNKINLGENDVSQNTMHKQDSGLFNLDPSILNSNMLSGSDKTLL
How it was run: (§1)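 Recombinant Pf Hsp90 proteins were expressed in E. coli BL21 DE3 pLysS in LB, induced with 0.5 mM IPTG for 18 h at 20 °C. They were purified by His-affinity then size exclusion, keeping the 33 kDa fractions. Ligand was titrated in 1:1 dilutions against 100 nM protein with 5% DMSO. MST was run at 40% LED and 40% MST power.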

[2] = test system: L6; assay: Cytotoxicity against rat L6 cells after 72 hrs by Alamar Blue assay; type: cell-based
[3] = test system: Plasmodium falciparum; assay: Antiplasmodial activity against Plasmodium falciparum NF54 infected in human erythrocytes assessed as growth inhibition by [3H]hypoxanthine incorporation assay; type: functional, organism-based
[4] = Ratio of IC50 for rat L6 cells to IC50 for Plasmodium falciparum NF54
How it was run: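 Ratio of two IC50s. P. falciparum NF54 was grown in human erythrocytes (Trager–Jensen) for a 72 h assay window, with growth read as [3H]hypoxanthine incorporation. Cytotoxicity was measured in rat skeletal myoblast L6 cells.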

[5] = test system: Heat-shock protein (Plasmodium falciparum), Q25869 [K313Q]; assay: Inhibition of Plasmodium falciparum HSP90 K313Q mutant expressed in yeast assessed as growth inhibition of host at 100 uM after 72 hrs
[6] = Binding affinity to N-terminal FLAG-tagged Plasmodium falciparum recombinant HSP90 R98K mutant expressed in Escherichia coli BL21(DE3) by microscale thermophoresis assay; how it was run: as §1
[7] = Inhibition of Plasmodium falciparum HSP90 ISG-LGA mutant expressed in yeast assessed as growth inhibition of host after 72 hrs
How it was run: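 Host was an isogenic S. cerevisiae strain derived from DP533 (Δhsc82 Δhsp82 pdr5), carrying Flag-tagged PfHsp90 ISG-LGA/K313Q from a low-copy plasmid as its only Hsp90. Cultures were diluted to OD600 0.1 in minimal medium with 2% DMSO. OD600 was read every 30 min for 72 h. Growth % was maximal growth-curve slope relative to solvent-only; IC50 from triplicate dose-response.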

[8] = Binding affinity to N-terminal FLAG-tagged Plasmodium falciparum recombinant HSP90 ISG-LGA mutant expressed in Escherichia coli BL21(DE3) by microscale thermophoresis assay; how it was run: as §1

Heat-shock protein (Plasmodium falciparum), Q25869 [K313Q], sequence (Q25869 whole entry K313Q): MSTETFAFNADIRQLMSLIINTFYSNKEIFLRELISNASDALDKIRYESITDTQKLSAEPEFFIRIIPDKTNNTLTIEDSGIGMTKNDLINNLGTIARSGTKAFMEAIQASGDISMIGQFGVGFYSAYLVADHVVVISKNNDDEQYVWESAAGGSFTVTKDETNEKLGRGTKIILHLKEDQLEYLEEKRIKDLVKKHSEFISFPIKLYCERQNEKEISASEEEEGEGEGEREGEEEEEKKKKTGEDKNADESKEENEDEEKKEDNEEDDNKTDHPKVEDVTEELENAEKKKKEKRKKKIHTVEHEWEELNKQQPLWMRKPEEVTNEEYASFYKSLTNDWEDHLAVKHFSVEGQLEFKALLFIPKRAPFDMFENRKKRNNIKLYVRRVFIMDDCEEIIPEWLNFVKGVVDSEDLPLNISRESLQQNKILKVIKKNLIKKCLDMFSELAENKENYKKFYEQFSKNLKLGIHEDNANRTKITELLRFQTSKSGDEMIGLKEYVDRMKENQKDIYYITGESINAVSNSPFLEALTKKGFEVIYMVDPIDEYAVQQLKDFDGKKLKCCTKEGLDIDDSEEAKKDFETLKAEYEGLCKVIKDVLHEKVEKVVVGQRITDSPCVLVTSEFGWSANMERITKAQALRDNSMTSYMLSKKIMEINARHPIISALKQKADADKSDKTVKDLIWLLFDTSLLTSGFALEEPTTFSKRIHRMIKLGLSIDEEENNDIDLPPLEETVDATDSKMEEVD

Row | SMILES | Kd [1] | IC50 ([2]; Rattus norvegicus, L6, 72 h) | IC50 ([3]; Plasmodium falciparum, NF54) | Ratio IC50 [4] | other results
1 | COCC(=O)Nc1c(C(=O)OC)n(CCC(C)C)c2ncc(NC3CCCCCCC3)cc12 | 25.4 µM | 56 µM | 5.02 µM | >10 | –
2 | COCC(=O)Nc1c(C(=O)OC)n(CCC(C)C)c2ncc(NC(C)C)cc12 | 175 µM | 56 µM | 13.8 µM | 4 | –
3 | COCCn1c(C(=O)OC)c(NC(=O)Cc2ccccc2)c2cc(NC3CCCCCCC3)cnc21 | – | – | – | – | inhibition [5]: Active
4 | COCC(=O)Nc1c(C(=O)OC)n(CCC(C)C)c2ncc(NC(C)CCC=C(C)C)cc12 (racemic) | 14.1 µM | 63 µM | 5.75 µM | >10 | Kd [6]: 16.5 µM; IC50 [7]: 61.2 µM
5 | COCC(=O)Nc1c(C(=O)OC)n(C)c2ncc(NC(C)CCC=C(C)C)cc12 (racemic) | 115 µM | – | – | – | –
6 | COC1=C2C[C@@H](C)C[C@H](OC)[C@H](O)[C@@H](C)/C=C(\C)[C@H](OC(N)=O)[C@@H](OC)/C=C\C=C(/C)C(=O)NC(=CC1=O)C2=O [GELDANAMYCIN] | – | – | – | – | IC50 ([2]; l6): 6 µM; Kd [8]: 0.103 µM; IC50 [3]: 0.148 µM
